Experimental data: ChEMBL document CHEMBL2390866, “Novel pyrimidoazepine analogs as serotonin 5-HT(2A) and 5-HT(2C) receptor ligands for the treatment of obesity” (Eur J Med Chem, 2013)
Active and inactive are the calls of the source. The calls are words filed in the database; no cut-off is given here.

Experiments:
Mus musculus [1] = assay: Antiobesity activity in B6.V/J ob/ob mouse assessed as inhibition of food intake at 50 mg/kg, ip measured up to 6 hrs relative to vehicle-treated control; assay type: functional; settings: route intraperitoneal
How it was run: (§1)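 Male mice were acclimated 1 week at 23 ± 3 °C and 50 ± 20% humidity, then fasted 24 h. They were dosed once intraperitoneally with vehicle or compound: 50 mg/kg in C57BL/6, or 12.5, 25 or 50 mg/kg in B6.V-Lep^ob/J. Food intake was measured at 2, 6 and 12 h versus vehicle control.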

Mus musculus [2] = assay: Antiobesity activity in B6.V/J ob/ob mouse assessed as change in kidney weight at 5 mg/kg, po bid measured after 14 days (reference value: 0.339 +/- 0.009 g); assay type: functional
Mus musculus [3] = assay: Antiobesity activity in B6.V/J ob/ob mouse assessed as change in heart weight at 25 mg/kg, po bid measured after 14 days (reference value: 0.150 +/- 0.003 g); assay type: functional
Mus musculus [4] = assay: Antiobesity activity in B6.V/J ob/ob mouse assessed as change in lung weight at 5 mg/kg, po bid measured after 14 days (reference value: 0.143 +/- 0.013 g); assay type: functional
Mus musculus [5] = assay: Antiobesity activity in B6.V/J ob/ob mouse assessed as change in lung weight at 25 mg/kg, po bid measured after 14 days (reference value: 0.143 +/- 0.013 g); assay type: functional
Mus musculus [6] = assay: Antiobesity activity in B6.V/J ob/ob mouse assessed as reduction of food intake at 25 mg/kg, po qd measured after 14 days; assay type: functional, organism-based; design: dose 25 mg/kg
How it was run: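 Male ob/ob mice (B6.V-Lep^ob/J) received oral doses once daily for 14 days, with vehicle control. Food intake and body weight gain were followed.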

[7] = molecular target: T1, 5-hydroxytryptamine receptor 2C (Homo sapiens, UniProt P28335); assay: Displacement of [3H]-mesulergine from human recombinant 5HT-2C receptor expressed in CHOK1 cell membranes after 30 mins; design: species or system CHO-K1
T1 sequence (P28335 whole entry): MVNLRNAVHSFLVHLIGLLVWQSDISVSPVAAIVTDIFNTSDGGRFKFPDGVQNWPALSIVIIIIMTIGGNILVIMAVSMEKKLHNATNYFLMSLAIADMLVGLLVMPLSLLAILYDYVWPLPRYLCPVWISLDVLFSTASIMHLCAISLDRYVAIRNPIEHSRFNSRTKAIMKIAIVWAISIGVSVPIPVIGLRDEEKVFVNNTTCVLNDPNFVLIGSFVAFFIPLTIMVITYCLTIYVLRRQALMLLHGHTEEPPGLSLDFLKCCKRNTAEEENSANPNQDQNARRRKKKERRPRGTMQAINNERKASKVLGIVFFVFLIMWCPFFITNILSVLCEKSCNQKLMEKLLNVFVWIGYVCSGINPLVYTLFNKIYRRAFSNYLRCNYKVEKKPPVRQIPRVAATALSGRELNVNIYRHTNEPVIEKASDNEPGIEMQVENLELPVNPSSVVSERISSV
How it was run: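 Frozen CHO-K1 membranes expressing recombinant human 5-HT2C incubated with 1 nM [3H]mesulergine in 50 mM Tris-HCl pH 7.4 containing 0.1% ascorbic acid and pargyline. Mianserin defined nonspecific binding.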

Mus musculus [8] = assay: Toxicity in B6.V/J ob/ob mouse assessed as mortality at 50 mg/kg, po bid measured after 14 days; assay type: organism-based; design: dose 50 mg/kg, route oral; settings: in vivo, 336 h
[9] = Clearance in Sprague-Dawley rat at 10 mg/kg, iv; assay type: ADME, organism-based; design: dose 10 mg/kg, route intravenous; settings: in vivo
How it was run: (§2)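 Rats fasted 12 h, then dosed orally by gavage or by bolus tail-vein injection at 2 ml/kg. Compound given as a 5 mg/ml solution in N-methyl-2-pyrrolidone/Tween 80/water (1:2:7). Samples taken at various times (n = 5) and stored at −70 °C. Plasma deproteinized with acetonitrile containing carbamazepine internal standard, then quantified by LC-MS/MS.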

Mus musculus [10] = assay: Antiobesity activity in B6.V/J ob/ob mouse assessed as change in liver weight at 25 mg/kg, po bid measured after 14 days (reference value: 3.396 +/- 0.162 g); assay type: functional
Mus musculus [11] = assay: Antiobesity activity in B6.V/J ob/ob mouse assessed as change in heart weight at 5 mg/kg, po bid measured after 14 days (reference value: 0.150 +/- 0.003 g); assay type: functional
[12] = Cmax in Sprague-Dawley rat at 10 mg/kg, po; assay type: ADME, organism-based; design: dose 10 mg/kg, route oral; settings: in vivo; how it was run: as §2
Mus musculus [13] = assay: Antiobesity activity in B6.V/J ob/ob mouse assessed as change in brain weight at 25 mg/kg, po bid measured after 14 days (reference value: 0.340 +/- 0.017 g); assay type: functional
Mus musculus [14] = assay: Antiobesity activity in B6.V/J ob/ob mouse assessed as […] at 25 mg/kg, ip measured after 12 hrs relative to vehicle-treated control; assay type: functional; settings: route intraperitoneal
[15] = Oral bioavailability in Sprague-Dawley rat at 10 mg/kg; assay type: ADME, organism-based; settings: in vivo; how it was run: as §2
Mus musculus [16] = assay: Antiobesity activity in B6.V/J ob/ob mouse assessed as inhibition of food intake at 50 mg/kg, ip measured up to 2 hrs relative to vehicle-treated control; assay type: functional; settings: route intraperitoneal; how it was run: as §1
[17] = Plasma concentration in Sprague-Dawley rat at 10 mg/kg, iv measured at 8 hrs; assay type: ADME, organism-based; design: dose 10 mg/kg, route intravenous; how it was run: as §2
[18] = Ratio of drug level from brain to plasma in Sprague-Dawley rat at 10 mg/kg, po measured at 2 hrs; assay type: ADME, organism-based; design: dose 10 mg/kg, route oral; settings: read-out: BPR; how it was run: as §2
[19] = molecular target: 5-hydroxytryptamine receptor 2A (Homo sapiens, UniProt P28223); assay: Displacement of [3H]-ketanserin from human recombinant 5HT-2A receptor expressed in CHOK1 cell membranes after 60 mins; design: species or system CHO-K1
Sequence of 5-hydroxytryptamine receptor 2A (P28223 whole entry): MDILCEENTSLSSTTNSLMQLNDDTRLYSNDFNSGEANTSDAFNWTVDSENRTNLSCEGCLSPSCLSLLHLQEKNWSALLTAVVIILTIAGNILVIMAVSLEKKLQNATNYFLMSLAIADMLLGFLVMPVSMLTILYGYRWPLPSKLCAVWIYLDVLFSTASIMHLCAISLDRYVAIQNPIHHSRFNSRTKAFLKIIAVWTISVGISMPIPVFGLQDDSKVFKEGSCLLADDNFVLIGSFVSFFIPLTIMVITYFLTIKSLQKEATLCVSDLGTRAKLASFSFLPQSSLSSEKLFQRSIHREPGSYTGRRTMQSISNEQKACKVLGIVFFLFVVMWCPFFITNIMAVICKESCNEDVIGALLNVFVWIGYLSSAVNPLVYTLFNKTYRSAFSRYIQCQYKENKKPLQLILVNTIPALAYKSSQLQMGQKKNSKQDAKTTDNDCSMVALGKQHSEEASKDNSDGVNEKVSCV
How it was run: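 Buffer was 50 mM Tris-HCl pH 7.4 with 5 mM CaCl2 and 0.1% ascorbic acid. Test compound added at a range of concentrations.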

Mus musculus [20] = assay: Antiobesity activity in B6.V/J ob/ob mouse assessed as inhibition of food intake at 50 mg/kg, ip measured up to 12 hrs relative to vehicle-treated control; assay type: functional; settings: route intraperitoneal; how it was run: as §1
Mus musculus [21] = assay: Antiobesity activity in B6.V/J ob/ob mouse assessed as reduction of body weight gain at 50 mg/kg, po bid measured after 14 days; assay type: functional, organism-based; design: dose 50 mg/kg
[22] = molecular target: 5-hydroxytryptamine receptor 7 (Homo sapiens, UniProt P34969); assay: Displacement of [3H]-LSD from human recombinant 5HT-7 receptor expressed in CHOK1 cell membranes after 120 mins; design: species or system CHO-K1
Sequence of 5-hydroxytryptamine receptor 7 (P34969 whole entry): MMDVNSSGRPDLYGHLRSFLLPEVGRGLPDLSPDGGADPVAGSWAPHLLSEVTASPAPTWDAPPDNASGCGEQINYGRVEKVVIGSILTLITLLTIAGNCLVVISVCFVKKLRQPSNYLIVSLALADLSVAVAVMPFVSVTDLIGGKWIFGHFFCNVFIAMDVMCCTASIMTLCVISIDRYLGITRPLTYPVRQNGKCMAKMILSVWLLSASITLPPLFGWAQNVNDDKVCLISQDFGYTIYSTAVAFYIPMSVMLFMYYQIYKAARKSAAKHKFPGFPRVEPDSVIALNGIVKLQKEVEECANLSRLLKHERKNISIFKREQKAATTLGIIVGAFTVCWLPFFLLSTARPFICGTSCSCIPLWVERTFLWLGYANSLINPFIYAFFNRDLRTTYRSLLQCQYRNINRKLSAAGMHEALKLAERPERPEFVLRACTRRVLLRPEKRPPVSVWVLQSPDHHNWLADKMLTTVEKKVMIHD
How it was run: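 CHO-K1 membranes expressing human 5-HT7 incubated with 3 nM [3H]LSD for 120 min at 27 °C in 50 mM Tris-HCl pH 7.4, 10 mM MgSO4, 0.5 mM EDTA. Filtered on glass-fiber filters presoaked in 0.3% PEI. Methiothepin defined nonspecific binding.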

Mus musculus [23] = assay: Antiobesity activity in B6.V/J ob/ob mouse assessed as change in liver weight at 50 mg/kg, po bid measured after 14 days (reference value: 3.396 +/- 0.162 g); assay type: functional
Mus musculus [24] = assay: Antiobesity activity in B6.V/J ob/ob mouse assessed as inhibition of food intake at 25 mg/kg, ip measured up to 12 hrs relative to vehicle-treated control; assay type: functional; settings: route intraperitoneal; how it was run: as §1
Mus musculus [25] = assay: Antiobesity activity in B6.V/J ob/ob mouse assessed as change in thymus weight at 25 mg/kg, po bid measured after 14 days (reference value: 0.029 +/- 0.006 g); assay type: functional

For `Cl.Clc1cccc(Nc2nc(Cc3ccccc3)nc3c2CCNCC3)c1`, the inhibition in vivo at 50 mg/kg (Mus musculus [1]) was 98.6%, the Activity (Mus musculus [2]) was 0.329 g and the Activity (Mus musculus [3]) was 0.143 g. For the same molecule, the Activity (Mus musculus [4]) was 0.124 g, the Activity (Mus musculus [5]) was 0.154 g and the Activity (Mus musculus [6]) was “inactive”. The IC50 [7] was 2.3 nM, the Activity (Mus musculus [8]) was “Toxic” and the clearance [9] was 97.2 mL/min/kg. For the same molecule, the Activity (Mus musculus [10]) was 3.173 g, the Activity (Mus musculus [11]) was 0.163 g and the Cmax [12] was 70 ng/mL. The Activity (Mus musculus [13]) was 0.369 g, the inhibition in vivo at 25 mg/kg (Mus musculus [14]) was 51.1% and the bioavailability [15] was 55.1%. The inhibition in vivo at 50 mg/kg (Mus musculus [16]) was 99.8%, the concentration at 8 h [17] was 60 ng/mL and the Kp at 2 h [18] was 0.66. The IC50 [19] was 3 nM, the inhibition in vivo at 50 mg/kg (Mus musculus [20]) was 93.3% and the Activity (Mus musculus [21]) was “Active”. For the same molecule, the IC50 [22] was 1000 nM, the Activity (Mus musculus [23]) was 3.87 g and the inhibition in vivo at 25 mg/kg (Mus musculus [24]) was 77.8%. For the same molecule, the Activity (Mus musculus [25]) was 0.034 g.
